Laboratory results: ChEMBL document CHEMBL1141149, “Novel fluorinated prodrugs for activation by carboxypeptidase G2 showing good in vivo antitumor activity in gene-directed enzyme prodrug therapy” (J Med Chem, 2005)

T1: Carboxypeptidase G2 (Pseudomonas aeruginosa (strain ATCC 15692 / PAO1 / 1C / PRS 101 / LMG12228)) (UniProt Q9I056)
T1 sequence (whole entry): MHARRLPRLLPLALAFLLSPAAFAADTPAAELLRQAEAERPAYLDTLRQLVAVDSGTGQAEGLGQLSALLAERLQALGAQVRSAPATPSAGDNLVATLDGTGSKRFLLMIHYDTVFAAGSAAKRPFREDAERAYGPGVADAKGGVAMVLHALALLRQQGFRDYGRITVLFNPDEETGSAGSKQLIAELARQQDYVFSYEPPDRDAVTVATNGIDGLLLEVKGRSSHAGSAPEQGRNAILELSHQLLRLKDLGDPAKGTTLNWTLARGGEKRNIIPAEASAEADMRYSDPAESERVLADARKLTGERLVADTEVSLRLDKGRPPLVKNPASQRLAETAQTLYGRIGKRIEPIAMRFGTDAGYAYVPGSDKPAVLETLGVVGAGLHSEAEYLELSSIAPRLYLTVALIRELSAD

B1: Carboxypeptidase G2 (Pseudomonas aeruginosa (strain ATCC 15692 / PAO1 / 1C / PRS 101 / LMG12228)), Q9I056 (protein)
chain: T1 sequence (whole entry)

Experiments:
[1] = target: T1, Carboxypeptidase G2 (Pseudomonas aeruginosa (strain ATCC 15692 / PAO1 / 1C / PRS 101 / LMG12228)); assay: Kcat against carboxypeptidase G2 in inhibitory kinetic assay
Outline: (§1)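 Prodrug 0.2–50 μM (25 concentrations) in CPG2 assay buffer (100 mM Tris-HCl pH 7.3, 260 μM ZnCl2) at 37 °C, ±50 mU CPG2. Absorbance change at wavelength of maximal prodrug/drug difference followed 1 min, non-enzymic change subtracted, converted to substrate loss. Km and kcat from Michaelis–Menten nonlinear fit.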

[2] = Cytotoxicity aganist MDA MB361 cell line MDA MB 361 expressing carboxypeptidase G2 done for 1 hr with compound dissolved in DMSO; assay type: functional, cell-based; conditions: Homo sapiens, MDA-MB-361, 1 h
Outline: (§2)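 Stably transfected MDA MB 361 lines (β-gal, cytoplasmic CPG2, or surface-tethered stCPG2(Q)3) in DMEM/10% FBS, confluent 6-well monolayers. Prodrug series 1 h, then equal concentration fresh solution added, 20 h more. Cells reseeded 2×10^3/well, grown 5 days; SRB staining, A540. IC50 by four-parameter logistic fit of % control growth.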

[3] = Cytotoxicity against MDA MB361 cell line MDA MB 361 expressing beta-galactosidase done for 1 h with compound dissolved in DMSO; assay type: functional, cell-based; conditions: Homo sapiens, MDA-MB-361, 1 h; outline: as §2
[4] = Chemical half life period as substrates of CPG2 was determined; assay type: ADME
Outline: (§3)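 Compounds diluted from 10 mM DMSO stocks to 100 μM final in CPG2 assay buffer (100 mM Tris-HCl pH 7.3, 260 μM ZnCl2), no enzyme. Remaining parent measured over time by repeat isocratic reverse-phase HPLC injections (10 mM ammonium acetate pH 5.0/methanol), UV at λmax. Half-life from one-phase exponential decay fit (max 1, min 0).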

[5] = Ratio of IC50 of LacZ cell line to CPG2-expressing cell line; assay type: functional, Homo sapiens
Outline: (§4)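 Selectivity ratio: IC50 in β-gal (LacZ) control MDA MB 361 cells divided by IC50 in CPG2- or stCPG2(Q)3-expressing cells, both from 1 h + 20 h exposure, 5-day regrowth SRB assay.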

[6] = Half life period was determined; assay type: ADME; conditions: rat; outline: as §3
[7] = Ratio of IC50 of LacZ cell line to stCPG2(Q)3-expressing cell line; assay type: functional, Homo sapiens; outline: as §4
[8] = Cytotoxicity aganist MDA MB361 cell line MDA MB 361 expressing stCPG2(Q)3 done for 1 hr with compound dissolved in DMSO; assay type: functional, cell-based; conditions: Homo sapiens, MDA-MB-361, 1 h; outline: as §2
[9] = compound: O=C(O)CC[C@H](NC(=O)c1cc(F)c(N(CCI)CCI)c(F)c1F)C(=O)O; assay: (§5) Km against carboxypeptidase G2 in inhibitory kinetic assay; conditions: Pseudomonas; outline: as §1
[10] = compound: O=C(O)CC[C@H](NC(=O)c1cc(F)c(N(CCCl)CCCl)c(F)c1)C(=O)O; assay: as §5; conditions: Pseudomonas; outline: as §1
[11] = compound: O=C(O)CC[C@H](NC(=O)c1cc(F)c(N(CCBr)CCBr)c(F)c1)C(=O)O; assay: as §5; conditions: Pseudomonas; outline: as §1
[12] = compound: O=C(O)CC[C@H](NC(=O)c1cc(F)c(N(CCI)CCI)c(F)c1)C(=O)O; assay: as §5; conditions: Pseudomonas; outline: as §1
[13] = compound: O=C(O)CC[C@H](NC(=O)c1cc(F)c(N(CCCl)CCCl)c(F)c1F)C(=O)O; assay: as §5; conditions: Pseudomonas; outline: as §1
[14] = compound: CS(=O)(=O)OCCN(CCCl)c1ccc(C(=O)N[C@@H](CCC(=O)O)C(=O)O)cc1; assay: as §5; conditions: Pseudomonas; outline: as §1
[15] = compound: O=C(O)CC[C@H](NC(=O)c1cc(F)c(N(CCBr)CCBr)c(F)c1F)C(=O)O; assay: as §5; conditions: Pseudomonas; outline: as §1

Molecule	K cat [1]	IC50 [2] [µM]	IC50 [3] [µM]	half-life [4] [h]	Differential [5]	half-life [6] [h]	Differential [7]	IC50 [8] [µM]	Km [9] [µM]	Km [10] [µM]	Km [11] [µM]	Km [12] [µM]	Km [13] [µM]	Km [14] [µM]	Km [15] [µM]
O=C(O)CC[C@H](NC(=O)c1cc(F)c(N(CCI)CCI)c(F)c1)C(=O)O	1150 1/S	39	3300	0.15	86	< 0.0833	127	26							
O=C(O)CC[C@H](NC(=O)c1cc(F)c(N(CCBr)CCBr)c(F)c1F)C(=O)O	825 1/S	82	> 4000	0.382	>49	0.15	>80	50							
O=C(O)CC[C@H](NC(=O)c1c(F)c(F)c(N(CCI)CCI)c(F)c1F)C(=O)O	0 1/S	> 4000	> 4000	2				> 4000							
O=C(O)CC[C@H](NC(=O)c1cc(F)c(N(CCCl)CCCl)c(F)c1)C(=O)O	732 1/S	42	> 4000	4.9	>95	1.5	>150	26							
O=C(O)CC[C@H](NC(=O)c1cc(F)c(N(CCBr)CCBr)c(F)c1)C(=O)O	827 1/S	53	> 4000	0.0917	>75	< 0.0833	>280	14							
O=C(O)CC[C@H](NC(=O)c1c(F)c(F)c(N(CCCl)CCCl)c(F)c1F)C(=O)O	0 1/S	> 4000	> 4000	82.3				> 4000							
O=C(O)CC[C@H](NC(=O)c1cc(F)c(N(CCCl)CCCl)c(F)c1F)C(=O)O	1150 1/S	73	> 4000	21.7	>55	6	>87	46							
CS(=O)(=O)OCCN(CCCl)c1ccc(C(=O)O)cc1				0.5											
CS(=O)(=O)OCCN(CCCl)c1ccc(C(=O)N[C@@H](CCC(=O)O)C(=O)O)cc1	583 1/S	1880	3130				19	165							
O=C(O)CC[C@H](NC(=O)c1cc(F)c(N(CCI)CCI)c(F)c1F)C(=O)O	220 1/S	671	> 4000	0.622	>6	6	>23	173							
B1									2.8	1.71	1.18	1.74	2.6	3.4	1.1
